Source: ChEMBL document CHEMBL1275331, “Discovery of a novel 5-HT(3) antagonist/5-HT(1A) agonist 3-amino-5,6,7,8-tetrahydro-2-{4-[4-(quinolin-2-yl)piperazin-1-yl]butyl}quinazolin-4(3H)-one (TZB-30878) as an orally bioavailable agent for irritable bowel syndrome” (J Med Chem, 2010)

Columns and labels:
[1] = target: T1, 5-hydroxytryptamine receptor 3A (Homo sapiens, UniProt P46098); assay: Displacement of [3H]BRL-43694 from human 5HT3 receptor expressed in HEK293 cells by liquid scintillation counting; format: cell-based
T1 sequence (P46098 whole entry): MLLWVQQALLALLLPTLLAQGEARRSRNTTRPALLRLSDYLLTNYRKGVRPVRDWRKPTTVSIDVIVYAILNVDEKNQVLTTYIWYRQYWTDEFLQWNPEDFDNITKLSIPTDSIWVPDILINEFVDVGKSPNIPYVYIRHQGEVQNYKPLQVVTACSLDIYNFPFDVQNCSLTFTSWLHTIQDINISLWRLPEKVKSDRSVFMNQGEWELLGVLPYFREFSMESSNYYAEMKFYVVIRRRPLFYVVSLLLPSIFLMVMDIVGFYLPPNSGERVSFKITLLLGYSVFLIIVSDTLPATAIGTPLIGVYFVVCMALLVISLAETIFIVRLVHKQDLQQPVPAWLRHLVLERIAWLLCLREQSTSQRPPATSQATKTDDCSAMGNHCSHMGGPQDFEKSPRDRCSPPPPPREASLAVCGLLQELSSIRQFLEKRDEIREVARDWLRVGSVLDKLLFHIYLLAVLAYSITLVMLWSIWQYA
Outline: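 HEK-293 membranes expressing human 5-HT3 were incubated with 0.5 nmol/L [3H]BRL-43694 (final) for 60 min at 25 °C. Buffer: 50 mM Tris-HCl, 5 mM MgCl2, 1 mM EDTA, pH 7.5. Compound came from 270 μmol/L DMSO stock, diluted in buffer. Filtration was through GF/B presoaked in 0.5% polyethyleneimine, with two cold Tris washes. Run in duplicate or triplicate; percent inhibition calculated.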

[2] = target: T2, 5-hydroxytryptamine receptor 1A (Homo sapiens, UniProt P08908); assay: Displacement of [3H]8-OH-DPAT from human 5HT1A receptor expressed in CHO cells by liquid scintillation counting; format: cell-based
T2 sequence (P08908 whole entry): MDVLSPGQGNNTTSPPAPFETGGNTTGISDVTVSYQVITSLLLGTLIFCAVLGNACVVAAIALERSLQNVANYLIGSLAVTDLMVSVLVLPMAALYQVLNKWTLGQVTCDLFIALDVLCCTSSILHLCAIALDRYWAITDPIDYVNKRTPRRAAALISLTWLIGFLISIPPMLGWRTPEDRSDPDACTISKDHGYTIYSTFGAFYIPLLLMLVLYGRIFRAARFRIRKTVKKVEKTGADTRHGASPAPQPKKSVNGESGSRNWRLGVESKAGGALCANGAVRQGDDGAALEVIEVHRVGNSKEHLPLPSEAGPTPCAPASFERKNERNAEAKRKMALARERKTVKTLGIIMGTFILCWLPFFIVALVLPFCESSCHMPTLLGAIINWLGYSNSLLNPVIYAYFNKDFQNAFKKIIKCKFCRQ
Outline: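 CHO-cell membranes with human 5-HT1A were incubated with 0.25 nmol/L [3H]8-OH-DPAT (final) for 60 min at 27 °C. Buffer: 50 mM Tris-HCl, 10 mM MgSO4, 0.5 mM EDTA, 0.1% ascorbic acid, pH 7.4. Compound came from 270 μmol/L DMSO stock, diluted in buffer. Filtration was through GF/C presoaked in 0.3% polyethyleneimine, with two cold Tris washes. Run in duplicate or triplicate; percent inhibition of binding calculated.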

[3] = Drug level in Sprague-Dawley rat brain at 3 mg/kg, po after 2 hrs by HPLC analysis; format: ADME, organism-based; parameters: dose 3 mg/kg, route oral; conditions: read-out: Drug uptake
Outline: (§1)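 Total compound concentration was measured in brain and blood at 2, 4 and 8 h after a single oral 3 mg/kg dose. Brain/blood ratio was also derived. Values are mean ± SD of three rats.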

[4] = Drug level in Sprague-Dawley rat blood at 3 mg/kg, po after 2 hrs by HPLC analysis; format: ADME, organism-based; parameters: dose 3 mg/kg, route oral; conditions: whole blood, read-out: Drug uptake; outline: as §1
[5] = Ratio of drug level in brain to blood in Sprague-Dawley rat at 3 mg/kg, po after 2 hrs; format: ADME, organism-based; parameters: dose 3 mg/kg, route oral
Outline: (§2)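 Rats dosed 3 mg/kg orally; total compound levels measured in brain and blood at 2, 4 and 8 h, brain/blood ratio derived. Mean ± SD of three rats.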

[6] = Drug level in Sprague-Dawley rat brain at 3 mg/kg, po after 4 hrs by HPLC analysis; format: ADME, organism-based; parameters: dose 3 mg/kg, route oral; conditions: read-out: Drug uptake; outline: as §1
[7] = Drug level in Sprague-Dawley rat blood at 3 mg/kg, po after 4 hrs by HPLC analysis; format: ADME, organism-based; parameters: dose 3 mg/kg, route oral; conditions: whole blood, read-out: Drug uptake; outline: as §1
[8] = Ratio of drug level in brain to blood in Sprague-Dawley rat at 3 mg/kg, po after 4 hrs; format: ADME, organism-based; parameters: dose 3 mg/kg, route oral; outline: as §2
[9] = Drug level in Sprague-Dawley rat brain at 3 mg/kg, po after 8 hrs by HPLC analysis; format: ADME, organism-based; parameters: dose 3 mg/kg, route oral; conditions: read-out: Drug uptake; outline: as §1
[10] = Drug level in Sprague-Dawley rat blood at 3 mg/kg, po after 8 hrs by HPLC analysis; format: ADME, organism-based; parameters: dose 3 mg/kg, route oral; conditions: whole blood, read-out: Drug uptake; outline: as §1
[11] = Ratio of drug level in brain to blood in Sprague-Dawley rat at 3 mg/kg, po after 8 hrs; format: ADME, organism-based; parameters: dose 3 mg/kg, route oral; outline: as §2
[12] = target: T3, 5-hydroxytryptamine receptor 3A (Cavia porcellus) (UniProt O70212); assay: Inhibition of 5HT3 receptor-mediated contraction of guinea pig ileum at 1 umol/L after 20 mins relative to control; format: tissue-based
T3 sequence (whole entry): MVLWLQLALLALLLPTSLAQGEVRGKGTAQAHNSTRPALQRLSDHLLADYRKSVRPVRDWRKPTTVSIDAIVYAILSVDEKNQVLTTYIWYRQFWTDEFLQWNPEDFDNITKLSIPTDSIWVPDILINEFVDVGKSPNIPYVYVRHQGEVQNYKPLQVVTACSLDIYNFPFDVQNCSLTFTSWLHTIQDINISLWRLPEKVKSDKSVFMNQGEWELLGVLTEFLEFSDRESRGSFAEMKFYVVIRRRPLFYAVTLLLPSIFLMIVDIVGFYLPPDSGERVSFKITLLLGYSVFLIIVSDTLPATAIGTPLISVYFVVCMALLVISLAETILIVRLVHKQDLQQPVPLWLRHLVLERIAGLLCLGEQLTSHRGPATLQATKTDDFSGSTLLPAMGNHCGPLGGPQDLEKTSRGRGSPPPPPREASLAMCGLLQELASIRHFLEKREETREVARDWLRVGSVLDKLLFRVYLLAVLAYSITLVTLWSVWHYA
Outline: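 Ileum strips in Tyrode solution at 37 °C, gassed 5% CO2/95% O2, isotonic contractions under 1 g load. After at least 3 stable contractions to 10 μM 2-methyl-5-HT, tissue exposed to compound or DMSO vehicle for 20 min, then 10 μM 2-methyl-5-HT re-added; contraction expressed as % inhibition of control.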

Structure (SMILES) | IC50 [1] [µM] | IC50 [2] [µM] | further results
Nn1c(CCCCN2CCN(c3ccc4ccccc4n3)CC2)nc2cccc(Cl)c2c1=O | > 0.1 | < 0.01 | –
Cc1cccc2nc(CCCCN3CCN(c4ccc5ccccc5n4)CC3)n(N)c(=O)c12 | > 0.1 | 0.0135 | –
Cc1c(N2CCN(CCCCc3nc4c(c(=O)n3N)CCCC4)CC2)nc2ccccc2c1C | > 0.1 | 0.0646 | –
Nn1c(CCCCN2CCN(c3nc4ccccc4c4c3CCC4)CC2)nc2c(c1=O)CCCC2 | > 0.1 | 0.0623 | –
Nn1c(CCCCN2CCN(c3ccc4ccccc4n3)CC2)nc2c(c1=O)CCCCC2 | 0.0848 | < 0.01 | –
O=c1[nH]c(SCCCN2CCN(c3ccc4ccccc4n3)CC2)nc2sc3c(c12)CCCC3 | 0.0442 | > 0.1 | –
Nn1c(CCCCN2CCN(c3ccc4ccc(O)cc4n3)CC2)nc2c(c1=O)CCCC2 | 0.0552 | 0.0466 | –
Nn1c(SCCCN2CCN(c3ccc4ccccc4n3)CC2)nc2sc3c(c2c1=O)CCNC3 | 0.1 | 0.0052 | –
Nn1c(CCCCN2CCN(c3ccc4ccccc4n3)CC2)nc2ccc(Cl)cc2c1=O | > 0.1 | < 0.01 | –
Nn1c(SCCCN2CCN(c3ccc4ccccc4n3)CC2)nc2ncccc2c1=O | 0.0648 | < 0.001 | –
Nn1c(SCCCN2CCN(c3ccc4ccccc4n3)CC2)nc2cccnc2c1=O | 0.061 | < 0.001 | –
Cc1cc2ccccc2nc1N1CCN(CCCCc2nc3c(c(=O)n2N)CCCC3)CC1 | > 0.1 | 0.096 | –
Nn1c(CCCCN2CCN(c3nc4ccccc4c4c3CCCC4)CC2)nc2c(c1=O)CCCC2 | > 0.1 | > 0.1 | –
Nn1c(CCCCN2CCN(c3ccc4ccccc4n3)CC2)nc2c(c1=O)CC(O)CC2 (stereo not drawn) | 0.0465 | < 0.01 | –
Cc1sc2nc(SCCCN3CCN(c4ccc5ccccc5n4)CC3)[nH]c(=O)c2c1C | > 0.1 | > 0.1 | –
Nn1c(CCCCN2CCN(c3ccc4ccccc4n3)CC2)nc2c(c1=O)CCC2 | 0.0621 | < 0.001 | –
Nn1c(CCCCN2CCN(c3nc4ccccc4cc3O)CC2)nc2c(c1=O)CCCC2 | 0.0526 | 0.0964 | –
Nn1c(CCN2CCN(c3ccc4ccccc4n3)CC2)nc2c(c1=O)CCCC2 | > 0.1 | > 0.1 | –
CC(=O)N1CCc2c(sc3nc(CCCCN4CCN(c5ccc6ccccc6n5)CC4)n(N)c(=O)c23)C1 | 0.0221 | < 0.01 | concentration at 2 h [3]: 0.0151 µM; concentration at 2 h [4]: 0.051 µM; Kp at 2 h [5]: 0.294; concentration at 4 h [6]: 0.0195 µM; concentration at 4 h [7]: 0.0558 µM; Kp at 4 h [8]: 0.355; concentration at 8 h [9]: 0.0134 µM; concentration at 8 h [10]: 0.0437 µM; Kp at 8 h [11]: 0.307
Nn1c(CCCCN2CCN(c3ccc4ccccc4n3)CC2)nc2cc(F)ccc2c1=O | > 0.1 | < 0.01 | –
Nn1c(CCCCN2CCN(c3ccc4cc(O)ccc4n3)CC2)nc2c(c1=O)CCCC2 | > 0.1 | 0.0593 | –
CC1CCc2nc(CCCCN3CCN(c4ccc5ccccc5n4)CC3)n(N)c(=O)c2C1 (stereo not drawn) | 0.0483 | < 0.01 | –

Structure (SMILES) | IC50 [1] [µM] | IC50 [2] [µM] | further results
Nn1c(CCCCCN2CCN(c3ccc4ccccc4n3)CC2)nc2c(c1=O)CCCC2 | > 0.1 | 0.0076 | –
Cc1sc2nc(SCCCN3CCN(c4cc(C)c5ccccc5n4)CC3)n(N)c(=O)c2c1C | 0.0505 | 0.0043 | –
Nn1c(CCCCN2CCN(c3ccc4ccccc4n3)CC2)nc2cccc(F)c2c1=O | 0.0506 | < 0.01 | –
Nn1c(CCCCN2CCN(c3ccc4ccccc4n3)CC2)nc2c(Cl)cccc2c1=O | 0.0831 | < 0.01 | –
Nn1c(CN2CCN(c3ccc4ccccc4n3)CC2)nc2c(c1=O)CCCC2 | 0.0866 | > 0.1 | –
Cc1sc2nc(SCCCN3CCN(c4nc5ccccc5nc4-c4ccccc4)CC3)n(N)c(=O)c2c1C | > 0.1 | > 0.1 | –
Cc1cccc2c(=O)n(N)c(CCCCN3CCN(c4ccc5ccccc5n4)CC3)nc12 | 0.0156 | < 0.01 | –
Nn1c(SCCCN2CCN(c3ccc4ccccc4n3)CC2)nc2cc([N+](=O)[O-])ccc2c1=O | > 0.1 | 0.0013 | –
CC1CCc2c(nc(CCCCN3CCN(c4ccc5ccccc5n4)CC3)n(N)c2=O)C1 (stereo not drawn) | 0.0979 | < 0.01 | –
Cc1sc2nc(SCCCN3CCN(c4nc5ccccc5s4)CC3)n(N)c(=O)c2c1C | 0.0876 | 0.0666 | –
O=c1[nH]c(CCCCN2CCN(c3ccc4ccccc4n3)CC2)nc2c1CCCC2 | 0.0246 | 0.0062 | –
Cc1sc2nc(SCCCN3CCN(c4ccc5c(n4)CCCC5)CC3)n(N)c(=O)c2c1C | > 0.1 | 0.0061 | –
Cc1sc2nc(SCCCN3CCN(c4ccccn4)CC3)n(N)c(=O)c2c1C | > 0.1 | 0.0042 | –
Nn1c(SCCCN2CCN(c3ccc4ccccc4n3)CC2)nc2ccccc2c1=O | 0.0699 | 0.0244 | –
Nn1c(CCCN2CCN(c3ccc4ccccc4n3)CC2)nc2c(c1=O)CCCC2 | > 0.1 | 0.0904 | –
Nn1c(CCCCN2CCN(c3ccc4ccccc4n3)CC2)nc2ccc(F)cc2c1=O | 0.0994 | < 0.01 | –
Nn1c(SCCCN2CCN(c3ccc4ccccc4n3)CC2)nc2sc3c(c2c1=O)CCCC3 | 0.0414 | < 0.01 | –
Nn1c(CCCCN2CCN(c3ccc4ccccc4n3)CC2)nc2cc(Cl)ccc2c1=O | > 0.1 | 0.018 | –
Cc1sc2nc(CCCCN3CCN(c4ccc5ccccc5n4)CC3)n(N)c(=O)c2c1C | 0.0267 | < 0.01 | –
Cc1sc2nc(SCCCN3CCN(c4nc5ccccc5c5ccccc45)CC3)n(N)c(=O)c2c1C | > 0.1 | 0.0554 | –
Cc1ccc2nc(CCCCN3CCN(c4ccc5ccccc5n4)CC3)n(N)c(=O)c2c1 | 0.0456 | < 0.01 | –
Cc1sc2nc(SCCCN3CCN(c4ccc5ccccc5n4)CC3)n(N)c(=O)c2c1C | 0.0484 | 0.0364 | inhibition [12]: 41.9%
